Measurements reported in ChEMBL document CHEMBL5226322, “Harnessing the Role of HDAC6 in Idiopathic Pulmonary Fibrosis: Design, Synthesis, Structural Analysis, and Biological Evaluation of Potent Inhibitors” (J Med Chem, 2021).
Calls of active or inactive are those of the source. No cut-off for these calls is given here.

How the values were obtained:
[1] = system: Heart; assay: Cardiotoxicity in Langendorff-perfused Sprague-Dawley rat heart assessed as effect on QTc interval time at 10 uM by ECG analysis (reference value: 150.5 +/-5.5 milliseconds); type: toxicity, tissue-based
[2] = system: Heart; assay: Cardiotoxicity in Langendorff-perfused Sprague-Dawley rat heart assessed as effect on QRS interval time at 0.01 uM by ECG analysis (reference value: 15.2 +/-0.2 milliseconds); type: toxicity, tissue-based
[3] = system: Heart; assay: Cardiotoxicity in Langendorff-perfused Sprague-Dawley rat heart assessed as effect on QTc interval time at 0.01 uM by ECG analysis (reference value: 150.5 +/-5.5 milliseconds); type: toxicity, tissue-based
[4] = Mutagenecity in Salmonella typhimurium TA98 in presence of S9 fraction at 1 to 75 uM incubated for 90 mins by Ames test; type: toxicity, subcellular; conditions: salmonella enterica subsp. enterica serovar typhimurium, s9, 1.5 h, dose 1-75 µM
[5] = system: Heart; assay: Cardiotoxicity in Langendorff-perfused Sprague-Dawley rat heart assessed as effect on HR at 0.01 uM by ECG analysis (reference value: 235.7 +/-8.3 bpm); type: toxicity, tissue-based
[6] = system: NIH3T3; assay: Cytotoxicity in mouse NIH3T3 cells assessed as reduction in cell viability at 15 uM incubated for 24 hrs by neutral red uptake method based UV/visible spectrophotometer analysis; type: toxicity; conditions: nih3t3, 24 h
Method in brief: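 NIH3T3 mouse fibroblasts grown in DMEM with 10% FCS, L-glutamine/pen-strep and non-essential amino acids (37 °C, 5% CO2). Exposed 24 h to compound diluted from a DMSO stock into medium. Viability measured by Neutral Red uptake: 3 h in NR medium, then acetic acid/ethanol desorb, absorbance at 540 nm. Student's t-test, p<0.05.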

[7] = system: Heart; assay: Cardiotoxicity in Langendorff-perfused Sprague-Dawley rat heart assessed as effect on QRS interval time at 10 uM by ECG analysis (reference value: 15.2 +/-0.2 milliseconds); type: toxicity, tissue-based
[8] = system: Heart; assay: Cardiotoxicity in Langendorff-perfused Sprague-Dawley rat heart assessed as effect on PQ interval time at 1 uM by ECG analysis (reference value: 43.6 +/-2.5 milliseconds); type: toxicity, tissue-based
[9] = Cytotoxicity in mouse NIH3T3 cells assessed as reduction in cell viability by measuring toxic concentration incubated for 24 hrs by neutral red uptake method based UV/visible spectrophotometer analysis; type: toxicity; conditions: read-out: TC50
Method in brief: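 NIH3T3 mouse fibroblasts grown in DMEM with 10% FCS, L-glutamine/penicillin/streptomycin and non-essential amino acids, 37 °C, 5% CO2. DMSO stocks diluted in complete medium, applied to monolayers for 24 h at several concentrations. Viability by Neutral Red uptake: 3 h dye loading, desorb in acetic acid/ethanol, absorbance at 540 nm. Student's t-test, p < 0.05.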

[10] = system: Heart; assay: Cardiotoxicity in Langendorff-perfused Sprague-Dawley rat heart assessed as effect on QRS interval time at 1 uM by ECG analysis (reference value: 15.2 +/-0.2 milliseconds); type: toxicity, tissue-based
[11] = system: Heart; assay: Cardiotoxicity in Langendorff-perfused Sprague-Dawley rat heart assessed as effect on QT interval time at 0.01 uM by ECG analysis (reference value: 76.2 +/-2.9 milliseconds); type: toxicity, tissue-based
[12] = system: Heart; assay: Cardiotoxicity in Langendorff-perfused Sprague-Dawley rat heart assessed as effect on QTc interval time at 1 uM by ECG analysis (reference value: 150.5 +/-5.5 milliseconds); type: toxicity, tissue-based
[13] = Toxicity in zebra fish embryo at 50 uM […]; parameters: species or system Danio rerio; conditions: zebrafish
Method in brief: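 Wildtype Tübingen zebrafish larvae reared at 28.5 °C (14 h light/10 h dark) in embryo medium with methylene blue. From 3 days old, exposed for 2 days to 1, 10, 25, 50 or 100 µM in embryo medium, or 0.1% DMSO vehicle. 4 larvae per well in 400 µL, 8 larvae per group. Larvae scored for swim bladder inflation and cardiac edema.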

[14] = system: Heart; assay: Cardiotoxicity in Langendorff-perfused Sprague-Dawley rat heart assessed as effect on HR at 1 uM by ECG analysis (reference value: 235.7 +/-8.3 bpm); type: toxicity, tissue-based
[15] = system: Heart; assay: Cardiotoxicity in Langendorff-perfused Sprague-Dawley rat heart assessed as effect on RR time at 0.01 uM by ECG analysis (reference value: 257.2 +/-8.1 milliseconds); type: toxicity, tissue-based
[16] = system: NIH3T3; assay: Cytotoxicity in mouse NIH3T3 cells assessed as reduction in cell viability at 5 uM incubated for 24 hrs by neutral red uptake method based UV/visible spectrophotometer analysis; type: toxicity; conditions: nih3t3, 24 h
Method in brief: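 NIH3T3 fibroblasts grown in DMEM with 10% FCS, L-glutamine/pen-strep and non-essential amino acids at 37 °C, 5% CO2. Monolayers exposed 24 h to compound diluted from a DMSO stock into medium. Neutral Red medium then added for 3 h at 37 °C. Dye extracted with acetic acid/ethanol desorb solution and absorbance read at 540 nm. Student's t-test, p<0.05.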

[17] = Mutagenecity in Salmonella typhimurium TA100 in presence of S9 fraction at 1 to 75 uM incubated for 90 mins by Ames test; type: toxicity, subcellular; conditions: salmonella enterica subsp. enterica serovar typhimurium, s9, 1.5 h, dose 1-75 µM
[18] = system: Heart; assay: Cardiotoxicity in Langendorff-perfused Sprague-Dawley rat heart assessed as effect on QT interval time at 10 uM by ECG analysis (reference value: 76.2 +/-2.9 milliseconds); type: toxicity, tissue-based
[19] = system: Heart; assay: Cardiotoxicity in Langendorff-perfused Sprague-Dawley rat heart assessed as effect on PQ interval time at 0.1 uM by ECG analysis (reference value: 43.6 +/-2.5 milliseconds); type: toxicity, tissue-based
[20] = system: Heart; assay: Cardiotoxicity in Langendorff-perfused Sprague-Dawley rat heart assessed as effect on QTc interval time at 0.1 uM by ECG analysis (reference value: 150.5 +/-5.5 milliseconds); type: toxicity, tissue-based
[21] = Toxicity in zebra fish embryo assessed as visual capacity changes at 1 to 100 uM […] by optokinetic reflex assay; parameters: species or system Danio rerio; conditions: zebrafish, dose 1-100 µM
Method in brief: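 Wildtype Tübingen larvae at 28.5 °C were exposed from 3 days old for 2 days to 1–100 µM (1, 10, 25, 50, 100) in embryo medium, against 0.1% DMSO vehicle. 8 larvae per group. Visual function was then tested by optokinetic reflex at 2 days post-treatment, on 5-day-old larvae.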

[22] = system: Heart; assay: Cardiotoxicity in Langendorff-perfused Sprague-Dawley rat heart assessed as effect on QT interval time at 0.1 uM by ECG analysis (reference value: 76.2 +/-2.9 milliseconds); type: toxicity, tissue-based
[23] = system: Heart; assay: Cardiotoxicity in Langendorff-perfused Sprague-Dawley rat heart assessed as effect on QRS interval time at 0.1 uM by ECG analysis (reference value: 15.2 +/-0.2 milliseconds); type: toxicity, tissue-based
[24] = organism: Homo sapiens; assay: Antifibrotic activity in TGF-beta1-induced human Lung parenchyma assessed as inhibition of alpha-SMA mRNA expression at 4.1 uM incubated upto 7 days by qRT-PCR analysis; type: functional; conditions: time <= 7.0 day
Method in brief: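 Human lung parenchyma pieces (2 mm³) cultured in DMEM with TGF-β1 (10 ng/mL) plus compound at 0.41 or 4.1 μM or vehicle (0.1% DMSO). Tissue collected on day 7, homogenized, total RNA purified, then qRT-PCR for HDAC6, collagen I, collagen III, αSMA and fibronectin. Relative expression by the 2^-Ct method; n=3, paired t test.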

For `CC1(C)c2ccccc2N(Cc2ccc(C(=O)NO)cc2)C1c1cccnc1` (racemic), the Time [1] was 145.3 ms, the Time [2] was 15.6 ms and the Time [3] was 154.6 ms. The Activity [4] was “Non-Toxic”, the Activity [5] was 235.4 bpm and the Activity [6] was 94%. For the same compound, the Time [7] was 18 ms, the Time [8] was 44.5 ms and the CC50 at 24 h [9] was 75 µM. The Time [10] was 15.8 ms, the Time [11] was 78.1 ms and the Time [12] was 150.8 ms. For the same compound, the Activity [13] was “Non-Toxic”, the Activity [14] was 235.4 bpm and the Time [15] was 255.9 ms. For the same compound, the Activity [16] was 98%, the Activity [17] was “Non-Toxic” and the Time [18] was 78.3 ms. For the same compound, the Time [19] was 44.6 ms, the Time [20] was 155.1 ms and the Activity [21] was “Non-Toxic”. For the same compound, the Time [22] was 78 ms, the Time [23] was 15.4 ms and the Activity [24] was “Active”.
